This is an account of results in ChEMBL document CHEMBL1275586, “Phenotypic susceptibility to bevirimat in isolates from HIV-1-infected patients without prior exposure to bevirimat” (Antimicrob Agents Chemother, 2010).

What all share (assay type): functional, MT2
For experiment [1], the system named is Human immunodeficiency virus 1. Kind of experiment: Antiviral activity against Human immunodeficiency virus 1 isolate 32 harboring Gag-capsid, I138L, A146P, I147L, V159I, V215L, I223A, N252S/N, T280V and S310T and protease R41K/R, I62V, L63P, V77I and I93L mutant gene infected in human MT-2 cells by XTT-assay relative to wild-type. In a few lines:
(§1)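 Patient Gag-protease (SfoI-XmaI) fragments were ligated into the pXXLAI backbone, with colonies pooled to keep quasispecies. Virus came from 293T transfection, harvested at 2 days. MT-2 infection at 37°C used an input giving XTT signal-to-noise of 2.5–4.0 (≈MOI 0.001). Cells at ≈17,000/well with drug dilutions, 5 days, 37°C; XTT 1 h, A450–650. EC50 from % cell death; fold change vs wild-type LAI.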

Experiment [2] concerns Human immunodeficiency virus 1. Kind of experiment: Antiviral activity against Human immunodeficiency virus 1 isolate 8 harboring Gag-capsid V215T mutant gene and protease L10I, L24I, L33F, S37N, R41K, I54V, D60E, I62V, L63P, A71V, V77I, V82A and I84V mutant gene infected in human MT-2 cells by XTT-assay relative to wild-type. The method, boiled down: as §1
On the technique in general: Formazan colour is commonly taken as a measure of viable cells.

Experiment [3] deals with Human immunodeficiency virus 1. Kind of experiment: Antiviral activity against Human immunodeficiency virus 1 isolate 21 harboring Gag-capsid I138L, A146P, I147L/I, V159I/V, E211D, V215L, N252H/N, R286K/R and K331R/K mutant gene and protease E35D, M36I, S37N, I62V and L63C mutant gene infected in human MT-2 cells by XTT-assay relative to wild-type. The method, boiled down: as §1

For experiment [4], the system named is Human immunodeficiency virus 1. The experiment can be described thus: Antiviral activity against Human immunodeficiency virus 1 isolate 26 harboring Gag-capsid I138L, A146S, I147L, E312D, A326S, L337M, and A340G mutant gene and protease T4S, L10F, V11L, I13V, I15V, K20A, V32I, L33F, M36I, S37D, K43T, M46I, I54L, I62V, L63P, A71I, I72K, G73T, I84V,I85V, L89V and L90M mutant gene infected in human MT-2 cells by XTT-assay relative to wild-type. In a few lines: as §1

The subject of experiment [5] is Human immunodeficiency virus 1. The experiment can be described thus: Antiviral activity against Human immunodeficiency virus 1 isolate 36 harboring Gag-capsid I138L, A146P, S165N/S, E207D, V215L and E312D mutant gene and protease K14R/K, I15V, E35D, S37D, R57K/R and L63P mutant gene infected in human MT-2 cells by XTT-assay relative to wild-type. The method, boiled down:
as §1

For experiment [6], the system named is Human immunodeficiency virus 1. Kind of experiment: Antiviral activity against Human immunodeficiency virus 1 isolate 20 harboring Gag-capsid I138L, V215L, V218P, H219Q, M228I, E230D, G248T, T280A, E312D, A340G and G357S mutant gene and protease L10F, A22V, D30N, S37N, K45R, I54L, I62V, L63P, A71V, V77I, I84V, N88D and Q92K mutant gene infected in human MT-2 cells by XTT-assay relative to wild-type. The method, boiled down:
as §1

In experiment [7] the test system is Human immunodeficiency virus 1. The experiment can be described thus: Antiviral activity against Human immunodeficiency virus 1 isolate 5 harboring Gag-capsid I138M, V159I, T280V and S310T mutant gene and protease I13V, D30N, L33I, E35D, M36I, S37N, M46I/L, I54V, I62V, L63P, I66M/I, A71N/T, I72T/I, V82L/V, N88D, L90M and I93L/I mutant gene infected in human MT-2 cells by XTT-assay relative to wild-type. The method, boiled down:
as §1

The subject of experiment [8] is Human immunodeficiency virus 1. The experiment can be described thus: Antiviral activity against Human immunodeficiency virus 1 isolate 27 harboring Gag-capsid I138L, S173T/S, V215L, L268M, R275K/R, T280V, S310T, E319D and G357S and protease L10I, I15V, L19V, V32I, L33F, M46I, I54V, K55R, R57K, L63P, C67F, H69Q, A71V, G73C/G, V82A, L90M and Q92K mutant gene and deletion at A341 in Gag- capsid infected in human MT-2 cells by XTT-assay relative to wild-type. The method, boiled down: as §1

Experiment [9] has as its system Human immunodeficiency virus 1. The experiment can be described thus: Antiviral activity against Human immunodeficiency virus 1 isolate 1 harboring Gag-capsid I138L, V159I, E203D, V215L, I223V, T280V, E312D and V323I mutant gene and protease L10I, K20R, M36I, S37N, G48V, I54M, I62V, L63P, A71V, I72V, V82A, I84V, L90M and I93L/I mutant gene infected in human MT-2 cells by XTT-assay relative to wild-type. In a few lines:
as §1

Experiment [10] deals with Human immunodeficiency virus 1. The experiment can be described thus: Antiviral activity against Human immunodeficiency virus 1 isolate 6 harboring Gag-capsid I138L and V215L mutant gene and protease L10I, S37N, M46L, G48V, R57K, L63P, I66F, A71V, V82T and I84V mutant gene infected in human MT-2 cells by XTT-assay relative to wild-type. In a few lines:
as §1

Experiment [11] concerns Human immunodeficiency virus 1. Kind of experiment: Antiviral activity against Human immunodeficiency virus 1 isolate 33 harboring Gag-capsid I138L, V215L, V218P, H219Q, I223V, M228I, G248T, N252S, N253T, I256M, E312D and A326S mutant gene and protease T12S/T, I13V/I, I15V, L19I, S37T, L63V/A/P/L and I72V/I mutant gene infected in human MT-2 cells by XTT-assay relative to wild-type. In a few lines: as §1

Experiment [12] relates to Human immunodeficiency virus 1. Kind of experiment: Antiviral activity against Human immunodeficiency virus 1 isolate 34 harboring Gag-capsid I138L, I147L, V159I, V215L, T280V, A309C, S310T, E312D and G357S mutant gene and protease L10I, I13V, E35D, S37N, I62V, L63P and I64M mutant gene infected in human MT-2 cells by XTT-assay relative to wild-type. In a few lines: as §1

Experiment [13] concerns Human immunodeficiency virus 1. The experiment can be described thus: Antiviral activity against Human immunodeficiency virus 1 isolate 38 harboring Gag-capsid I138L, I147L, V215L, H219Q/H, I223V, N252H, P292S, A336S/A and A340G mutant gene and protease E35D, S37A and L63P mutant gene infected in human MT-2 cells by XTT-assay relative to wild-type. The method, boiled down: as §1

The test system of experiment [14] is Human immunodeficiency virus 1. Kind of experiment: Antiviral activity against Human immunodeficiency virus 1 isolate 24 harboring Gag-capsid I138L, V159I, V215L, I223A, T239S, N252S, T280V, R286K, S310T and V362I mutant gene and protease L10V, I13V, I15V, K20R, D30N, V32I, L33F, E35D, M36I, S37N, K43T, M46I, I47V, F53L, I54L, I62V, L63P, I66F, A71V, T74S, V82A, N88D, L89V, L90M and I93V mutant gene infected in human MT-2 cells by XTT-assay ….

For experiment [15], the system named is Human immunodeficiency virus 1. The experiment can be described thus: Antiviral activity against Human immunodeficiency virus 1 isolate 4 harboring Gag-capsid A146P, V159I, K162R, Q182S, T186I, V215L, I223G/V, N252G, P255A, E260D, E312D and G357S mutant gene and protease L10R, S37N, M46L, I62V, L63P, A71V, T74S, V82T, L90M and I93L mutant gene infected in human MT-2 cells by XTT-assay relative to wild-type. In a few lines: as §1

In the case of `Cc1cccc(C)c1OCC(=O)N[C@@H](Cc1ccccc1)[C@@H](O)C[C@H](Cc1ccccc1)NC(=O)[C@H](C(C)C)N1CCCNC1=O` [LOPINAVIR], the “fold change (FC)” value stood at 0.5 in experiment [1]; 28.7 in [2]; 0.6 in experiment [3]; 46.5 in experiment [4]; 1.1 in experiment [5]; 13.3 in [6]. Also, the “fold change (FC)” value is listed as 12.1 in [7]; 29.2 in [8]; 22.1 in experiment [9]; 3.4 in experiment [10]; 1.6 in experiment [11]; 1.4 in experiment [12]. Moreover, the “fold change (FC)” value in experiment [13] stood at 0.9; in experiment [14], 69; in experiment [15] it was 15.2.
Consider `COC(=O)N[C@H](C(=O)N[C@@H](Cc1ccccc1)[C@@H](O)CN(Cc1ccc(-c2ccccn2)cc1)NC(=O)[C@@H](NC(=O)OC)C(C)(C)C)C(C)(C)C` [ATAZANAVIR], for which the “fold change (FC)” value in experiment [1] is on record as 1.2; in experiment [2] it was 29; in [3], 0.8; in experiment [4], 571; in experiment [5], 1.3; in experiment [6] it was 51.9. Also, the “fold change (FC)” value in [7] is 63.2; in [8], 52.1; in experiment [9] it was 62.9; in [10], 29.2; in [11], 1.8; in experiment [12], 1.6. Further, the results for the “fold change (FC)” value in experiment [13], in experiment [14] and in [15] were 1.2, 590 and 13.3, respectively.
